Source: ChEMBL document CHEMBL4011634 (J Med Chem, 2017)
Blank lines part the entries; values can stand above or below the molecule they belong to.

Experiments:
[1] = molecular target: Macrophage metalloelastase (Homo sapiens, UniProt P39900); test: Inhibition of human MMP12 using Mca-PQGL-(3-[2, 4-dinitrophenyl]-L-2, 3-diaminopropionyl)-AR-OH as substrate after 2 to 4 hrs by fluorescence assay
Rattus norvegicus [2] = test: (§1) Antiarthritic activity in MIA-induced osteoarthritis Lewis rat model assessed as decrease in aggrecan degradation products by measuring ARGNV levels in synovial fluid at 30 mg/kg, po bid starting on day 3 post MIA induction measured at 4 hrs post single oral dose on day 7 by ELISA relative to control; assay type: functional; set-up: scale not given: the % may be the effect or the level left
In short: (§2)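 Male Lewis rats aged 7-8 weeks received 3 mg freshly prepared MIA (sodium salt) in 0.9% saline intra-articularly into the right knee on day 0, with saline alone in the left knee. Inhibitor or vehicle (1% hydroxyethyl cellulose, 0.25% Tween 80, 0.05% antifoam) was given PO BID from day 3, with a single dose on day 7. Knees were saline-lavaged 4 h later, and aggrecan fragments were quantified by ELISA.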

Rattus norvegicus [3] = test: Drug metabolism in po or iv dosed bile-duct cannulated rat assessed as glutathione conjugation by HPLC-MS analysis; assay type: ADME, organism-based; details: in vivo
[4] = Cmax in rat at 1 mg/kg, iv; assay type: ADME, organism-based; set-up: dose 1 mg/kg, route intravenous; details: in vivo
[5] = Cmax in rat at 10 mg/kg, po; assay type: ADME, organism-based; set-up: dose 10 mg/kg, route oral; details: in vivo
Stromelysin-1 = Stromelysin-1 (Homo sapiens, UniProt P08254); test: Inhibition of human MMP3 using Mca-PQGL-(3-[2, 4-dinitrophenyl]-L-2, 3-diaminopropionyl)-AR-OH as substrate after 2 to 4 hrs by fluorescence assay
[6] = Tmax in rat at 10 mg/kg, po; assay type: ADME, organism-based; details: in vivo
[7] = Plasma concentration in rat at 10 mg/kg, po measured at 12 hrs post dose; assay type: ADME, organism-based
[8] = Plasma concentration in rat at 1 mg/kg, iv measured at 12 hrs post dose; assay type: ADME, organism-based
[9] = AUC (0 to 24 hrs) in rat at 1 mg/kg, iv; assay type: ADME, organism-based; set-up: time < 24 hr, dose 1 mg/kg, route intravenous; details: in vivo
In short: (§3)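 Rat plasma pharmacokinetics after IV dosing at 1 mg/kg or oral dosing at 10 mg/kg. Plasma concentrations were followed to 24 h.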

[10] = AUC (0 to 24 hrs) in rat at 10 mg/kg, po; assay type: ADME, organism-based; set-up: dose 10 mg/kg, time < 24 hr, route oral; details: in vivo; in short: as §3
[11] = Half life in rat at 1 mg/kg, iv; assay type: ADME, organism-based; details: in vivo
[12] = Half life in rat at 10 mg/kg, po; assay type: ADME, organism-based; details: in vivo
[13] = Clearance in rat at 1 mg/kg, iv; assay type: ADME, organism-based; details: in vivo
[14] = Volume of distribution in rat at 1 mg/kg, iv; assay type: ADME, organism-based; details: in vivo
[15] = Oral bioavailability in rat at 10 mg/kg; assay type: ADME, organism-based; details: in vivo
Rattus norvegicus [16] = test: as §1, with “10” for “30”; assay type: functional; set-up: scale not given: the % may be the effect or the level left; in short: as §2
Rattus norvegicus [17] = test: as §1, with “75” for “30”; assay type: functional; set-up: scale not given: the % may be the effect or the level left; in short: as §2
[18] = molecular target: 72 kDa type IV collagenase (Homo sapiens, UniProt P08253); test: Inhibition of human MMP2 using Mca-PQGL-(3-[2, 4-dinitrophenyl]-L-2, 3-diaminopropionyl)-AR-OH as substrate after 2 to 4 hrs by fluorescence assay
Collagenase 3 = Collagenase 3 (Homo sapiens, UniProt P45452); test: Inhibition of human MMP13 using Mca-PQGL-(3-[2, 4-dinitrophenyl]-L-2, 3-diaminopropionyl)-AR-OH as substrate after 2 to 4 hrs by fluorescence assay
[19] = molecular target: Matrix metalloproteinase-14 (Homo sapiens, UniProt P50281); test: Inhibition of human MMP14 using Mca-PQGL-(3-[2, 4-dinitrophenyl]-L-2, 3-diaminopropionyl)-AR-OH as substrate after 2 to 4 hrs by fluorescence assay
[20] = molecular target: T1, A disintegrin and metalloproteinase with thrombospondin motifs 4 (Homo sapiens, UniProt O75173); test: Inhibition of human ADAMTS4 using VQTVTWPDMELPLPRNITEGEARGSVILTVKPIFEVSPSPLKG peptide as substrate after 3 hrs by Alphascreen assay
T1 sequence (O75173 whole entry): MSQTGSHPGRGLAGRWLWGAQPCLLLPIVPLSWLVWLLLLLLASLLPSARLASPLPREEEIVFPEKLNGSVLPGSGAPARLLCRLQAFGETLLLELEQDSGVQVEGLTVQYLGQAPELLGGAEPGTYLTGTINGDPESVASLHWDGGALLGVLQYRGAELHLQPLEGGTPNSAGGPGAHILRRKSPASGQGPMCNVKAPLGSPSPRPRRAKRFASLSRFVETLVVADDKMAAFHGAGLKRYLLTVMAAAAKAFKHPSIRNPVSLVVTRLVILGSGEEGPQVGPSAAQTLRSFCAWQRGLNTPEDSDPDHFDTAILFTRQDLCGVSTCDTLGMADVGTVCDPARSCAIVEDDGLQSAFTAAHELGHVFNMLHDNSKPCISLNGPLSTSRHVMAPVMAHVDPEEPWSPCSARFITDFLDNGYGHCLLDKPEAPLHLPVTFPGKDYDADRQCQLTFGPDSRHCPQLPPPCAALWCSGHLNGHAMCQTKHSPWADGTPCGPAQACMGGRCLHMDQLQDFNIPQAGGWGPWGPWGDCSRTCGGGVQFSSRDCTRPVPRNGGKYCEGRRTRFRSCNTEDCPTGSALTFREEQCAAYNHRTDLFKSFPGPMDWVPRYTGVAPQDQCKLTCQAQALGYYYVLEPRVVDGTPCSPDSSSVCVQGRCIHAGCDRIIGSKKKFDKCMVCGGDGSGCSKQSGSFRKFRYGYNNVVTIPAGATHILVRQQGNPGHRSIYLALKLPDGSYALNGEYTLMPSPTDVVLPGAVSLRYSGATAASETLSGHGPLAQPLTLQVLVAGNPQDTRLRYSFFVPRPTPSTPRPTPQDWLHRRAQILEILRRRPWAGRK

[21] = molecular target: T2, A disintegrin and metalloproteinase with thrombospondin motifs 5 (Homo sapiens, UniProt Q9UNA0); test: Inhibition of human ADAMTS5 using VQTVTWPDMELPLPRNITEGEARGSVILTVKPIFEVSPSPLKG peptide as substrate after 3 hrs by Alphascreen assay
T2 sequence (Q9UNA0 whole entry): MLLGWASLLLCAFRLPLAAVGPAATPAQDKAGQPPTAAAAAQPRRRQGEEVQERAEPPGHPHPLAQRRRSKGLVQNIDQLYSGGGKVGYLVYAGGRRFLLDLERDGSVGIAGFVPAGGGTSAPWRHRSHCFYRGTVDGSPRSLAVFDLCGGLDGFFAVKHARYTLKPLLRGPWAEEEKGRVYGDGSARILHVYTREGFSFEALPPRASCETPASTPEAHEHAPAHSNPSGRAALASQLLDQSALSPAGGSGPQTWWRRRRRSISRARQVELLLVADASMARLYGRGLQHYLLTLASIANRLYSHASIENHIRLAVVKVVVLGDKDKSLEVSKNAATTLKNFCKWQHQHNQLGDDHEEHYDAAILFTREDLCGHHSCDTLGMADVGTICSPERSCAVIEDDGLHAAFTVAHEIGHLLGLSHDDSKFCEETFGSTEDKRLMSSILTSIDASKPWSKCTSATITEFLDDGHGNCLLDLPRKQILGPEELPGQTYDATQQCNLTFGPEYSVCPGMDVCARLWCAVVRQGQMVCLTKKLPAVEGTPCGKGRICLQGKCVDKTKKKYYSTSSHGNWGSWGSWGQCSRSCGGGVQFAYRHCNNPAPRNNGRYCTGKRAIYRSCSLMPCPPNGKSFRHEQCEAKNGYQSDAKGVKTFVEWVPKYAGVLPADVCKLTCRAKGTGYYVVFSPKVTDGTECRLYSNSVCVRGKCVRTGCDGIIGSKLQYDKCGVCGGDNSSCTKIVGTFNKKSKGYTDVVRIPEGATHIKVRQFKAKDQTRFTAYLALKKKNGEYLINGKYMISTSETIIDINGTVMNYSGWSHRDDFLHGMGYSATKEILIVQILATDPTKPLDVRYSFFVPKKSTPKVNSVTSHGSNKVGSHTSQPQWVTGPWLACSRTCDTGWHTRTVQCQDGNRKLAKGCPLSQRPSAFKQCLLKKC

[22] = molecular target: T2, A disintegrin and metalloproteinase with thrombospondin motifs 5; test: Inhibition of human ADAMTS5 using VQTVTWPDMELPLPRNITEGEARGSVILTVKPIFEVSPSPLKG peptide as substrate after 3 hrs in the presence of 50% Lewis rat plasma by Alphascreen assay

72 kDa type IV collagenase, sequence (P08253 whole entry): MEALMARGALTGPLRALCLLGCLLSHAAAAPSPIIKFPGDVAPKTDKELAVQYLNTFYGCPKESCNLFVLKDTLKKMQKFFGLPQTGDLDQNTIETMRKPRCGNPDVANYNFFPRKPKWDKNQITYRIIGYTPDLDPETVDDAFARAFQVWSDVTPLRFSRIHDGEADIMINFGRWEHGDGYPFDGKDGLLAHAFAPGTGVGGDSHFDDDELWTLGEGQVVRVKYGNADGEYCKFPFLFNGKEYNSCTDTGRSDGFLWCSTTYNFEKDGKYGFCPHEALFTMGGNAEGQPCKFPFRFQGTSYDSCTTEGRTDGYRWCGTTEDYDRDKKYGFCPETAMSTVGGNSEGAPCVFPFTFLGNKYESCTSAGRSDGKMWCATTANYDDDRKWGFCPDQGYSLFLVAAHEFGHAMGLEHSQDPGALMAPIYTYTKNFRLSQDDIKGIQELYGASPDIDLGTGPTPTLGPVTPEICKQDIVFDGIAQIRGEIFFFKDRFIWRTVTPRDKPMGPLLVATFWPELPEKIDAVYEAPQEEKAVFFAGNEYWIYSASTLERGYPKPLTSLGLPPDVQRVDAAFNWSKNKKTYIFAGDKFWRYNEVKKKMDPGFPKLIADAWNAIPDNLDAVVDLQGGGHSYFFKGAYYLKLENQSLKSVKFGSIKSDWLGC
Macrophage metalloelastase, sequence (P39900 whole entry): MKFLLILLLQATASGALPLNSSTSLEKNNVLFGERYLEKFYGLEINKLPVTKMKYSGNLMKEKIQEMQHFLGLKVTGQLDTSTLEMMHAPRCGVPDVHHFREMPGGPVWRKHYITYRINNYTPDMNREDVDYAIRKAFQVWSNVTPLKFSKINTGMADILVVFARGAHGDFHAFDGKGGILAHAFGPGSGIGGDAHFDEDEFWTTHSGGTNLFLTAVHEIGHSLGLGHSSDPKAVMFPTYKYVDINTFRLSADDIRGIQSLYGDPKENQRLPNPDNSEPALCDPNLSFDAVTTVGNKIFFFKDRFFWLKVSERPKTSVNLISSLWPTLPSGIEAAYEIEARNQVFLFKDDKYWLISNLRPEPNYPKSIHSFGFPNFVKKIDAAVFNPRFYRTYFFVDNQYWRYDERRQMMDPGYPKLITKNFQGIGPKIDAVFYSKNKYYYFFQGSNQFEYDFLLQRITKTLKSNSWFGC
Stromelysin-1, sequence (P08254 whole entry): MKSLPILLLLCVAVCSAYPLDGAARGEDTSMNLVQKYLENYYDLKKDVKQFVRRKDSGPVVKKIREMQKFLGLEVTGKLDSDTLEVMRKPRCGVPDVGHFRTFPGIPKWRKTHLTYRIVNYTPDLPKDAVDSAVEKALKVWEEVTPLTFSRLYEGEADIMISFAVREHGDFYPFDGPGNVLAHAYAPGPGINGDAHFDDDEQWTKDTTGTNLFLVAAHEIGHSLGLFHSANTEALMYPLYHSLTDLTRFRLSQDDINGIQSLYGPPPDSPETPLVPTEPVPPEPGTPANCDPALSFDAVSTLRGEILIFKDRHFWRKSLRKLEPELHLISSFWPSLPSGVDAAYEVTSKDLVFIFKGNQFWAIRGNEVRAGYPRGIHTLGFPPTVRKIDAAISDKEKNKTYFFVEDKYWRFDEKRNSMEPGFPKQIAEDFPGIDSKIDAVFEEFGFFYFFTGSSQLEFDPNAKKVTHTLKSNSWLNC

SMILES: C[C@@]1(O)CCCN(S(=O)(=O)c2ccc(OCc3ccc(F)cc3Cl)cc2)[C@H]1C(=O)NO
IC50 [1]: < 1 nM
Activity (Rattus norvegicus [2]): 50%
Drug metabolism (Rattus norvegicus [3]): Metabolite_Notdetected

SMILES: C[C@]1(CNC(=O)COc2ccc(Cl)cc2)NC(=O)NC1=O
IC50 [1]: 70 nM

SMILES: CC(C)(Cc1ccc(C(F)(F)F)cc1)C(=O)NC[C@@]1(C2CC2)NC(=O)NC1=O
Drug metabolism (Rattus norvegicus [3]): Metabolite_Notdetected

SMILES: O=C1NC(=O)[C@](CNC(=O)c2cc3cc(C(F)(F)F)ccc3o2)(C2CC2)N1
IC50 [1]: 9 nM

SMILES: O=C(CCc1ccc(C(F)(F)F)cc1)NC[C@@]1(C2CC2)NC(=O)NC1=O
IC50 [20]: 4 nM
IC50 [21]: 5 nM
IC50 [22]: 52 nM
IC50 [18]: 310 nM
IC50 (Stromelysin-1): 660 nM
IC50 [1]: 5 nM
IC50 (Collagenase 3): 320 nM
IC50 [19]: 3400 nM
Drug metabolism (Rattus norvegicus [3]): Metabolite_Notdetected

The next lines start with results.

Drug metabolism (Rattus norvegicus [3]): Metabolite_Notdetected
SMILES: CC(C)[C@H](Cc1ccc(C(F)(F)F)cc1)C(=O)NC[C@@]1(C2CC2)NC(=O)NC1=O

Cmax [4]: 1600 nM
Cmax [5]: 6600 nM
IC50 (Stromelysin-1): > 100000 nM
Tmax [6]: 0.5 h
concentration at 12 h [7]: 29 nM
concentration at 12 h [8]: < 5 nM
AUC(0-t) at 24 h [9]: 1.3 µM·h
AUC(0-t) at 24 h [10]: 22 µM·h
half-life [11]: 1.5 h
half-life [12]: 2.6 h
clearance [13]: 33 mL/min/kg
Vd [14]: 4.3 L/kg
bioavailability [15]: 100%
Drug metabolism (Rattus norvegicus [3]): Metabolite_Notdetected
SMILES: O=C1NC(=O)[C@](CNC(=O)[C@@H](Cc2ccc(C(F)(F)F)cc2)C2CC2)(C2CC2)N1
Activity (Rattus norvegicus [16]): 41%
Activity (Rattus norvegicus [2]): 52%
Activity (Rattus norvegicus [17]): 53%

Drug metabolism (Rattus norvegicus [3]): Metabolite_Notdetected
SMILES: C[C@H](Cc1ccc(C(F)(F)F)cc1)C(=O)NC[C@@]1(C2CC2)NC(=O)NC1=O

IC50 [18]: 3000 nM
Drug metabolism (Rattus norvegicus [3]): Metabolite_Notdetected
SMILES: CC[C@H](Cc1ccc(C(F)(F)F)cc1)C(=O)NC[C@@]1(C2CC2)NC(=O)NC1=O

IC50 [18]: 280 nM
IC50 (Stromelysin-1): 2000 nM
IC50 [1]: 7 nM
IC50 (Collagenase 3): 340 nM
IC50 [19]: 1600 nM
Drug metabolism (Rattus norvegicus [3]): Metabolite_Notdetected
SMILES: C[C@@H](Cc1ccc(C(F)(F)F)cc1)C(=O)NC[C@@]1(C2CC2)NC(=O)NC1=O
